The source of these data is ChEMBL document CHEMBL3351355, “Structure-affinity/activity relationships of 1,4-dioxa-spiro[4.5]decane based ligands at α1 and 5-HT1A receptors” (Eur J Med Chem, 2014).

The target in test [1] is T1, 5-hydroxytryptamine receptor 1A (Homo sapiens) (UniProt P08908).
T1 sequence (whole entry): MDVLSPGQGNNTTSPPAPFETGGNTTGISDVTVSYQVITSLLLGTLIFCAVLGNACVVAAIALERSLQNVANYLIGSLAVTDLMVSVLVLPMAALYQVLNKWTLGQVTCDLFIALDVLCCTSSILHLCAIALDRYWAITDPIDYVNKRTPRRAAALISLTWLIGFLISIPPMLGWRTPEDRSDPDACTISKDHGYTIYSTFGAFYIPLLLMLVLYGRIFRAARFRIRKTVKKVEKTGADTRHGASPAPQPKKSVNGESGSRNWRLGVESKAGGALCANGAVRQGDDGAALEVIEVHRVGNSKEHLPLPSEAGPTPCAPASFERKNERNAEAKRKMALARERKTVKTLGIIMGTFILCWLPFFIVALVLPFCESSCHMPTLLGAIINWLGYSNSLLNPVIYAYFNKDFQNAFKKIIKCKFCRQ
Description: Agonist activity at human recombinant 5-HT1A receptor expressed in HeLa cells after 30 mins by [35S]GTPgammaS binding assay relative to control. The class given is functional, cell-based. An outline of the steps:
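HeLa membranes (50–70 µg protein) in 20 mM HEPES, 3 mM MgSO4, 120 mM NaCl, pH 7.4, preincubated 20 min at 30 °C with 30 µM GDP and drug (0.01 nM–10 µM), then 200 pM [35S]GTPγS added for 30 min at 30 °C. Nonspecific binding with 10 µM GTPγS. Filtration and scintillation counting. Data expressed as % increase over basal, 8-OH-DPAT maximum = 100%. Emax and pD2 derived.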
A general note: GTPγS resists hydrolysis and so accumulates on activated G proteins.

The target in test [2] is T2, Alpha-1B adrenergic receptor (Homo sapiens, UniProt P35368).
T2 sequence (P35368 whole entry): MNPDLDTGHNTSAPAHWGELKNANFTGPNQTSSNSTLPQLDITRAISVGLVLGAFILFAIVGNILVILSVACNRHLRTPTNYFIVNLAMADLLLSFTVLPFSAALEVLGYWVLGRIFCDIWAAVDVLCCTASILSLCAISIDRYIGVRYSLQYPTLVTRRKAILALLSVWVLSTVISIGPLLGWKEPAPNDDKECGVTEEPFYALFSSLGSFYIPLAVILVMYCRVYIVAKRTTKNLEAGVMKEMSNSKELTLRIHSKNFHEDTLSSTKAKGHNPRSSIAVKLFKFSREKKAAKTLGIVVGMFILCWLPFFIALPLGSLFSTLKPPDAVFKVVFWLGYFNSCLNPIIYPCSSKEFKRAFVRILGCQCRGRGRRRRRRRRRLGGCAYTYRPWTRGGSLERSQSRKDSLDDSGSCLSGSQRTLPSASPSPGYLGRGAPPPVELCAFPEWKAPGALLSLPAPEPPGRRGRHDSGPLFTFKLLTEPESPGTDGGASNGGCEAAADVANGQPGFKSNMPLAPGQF
The experiment in a line: Displacement of [3H]prazosin from human recombinant alpha1B adrenoceptor expressed in CHO cells after 30 mins by liquid scintillation counting. Type of test: cell-based. An outline of the steps: (§1)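 CHO cells were stably transfected by electroporation with each human α1 subtype. Membranes (70 µg protein) were incubated in 50 mM Tris pH 7.4 with 0.1–0.4 nM [3H]prazosin and competitor (1 pM–1 µM) for 30 min at 25 °C. Nonspecific binding with 10 µM tamsulosin. Filtration and scintillation counting. pKi from 2–3 experiments in duplicate.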
(In a radioligand displacement assay an active substance lowers the binding of a labelled ligand.)

For test [3], the target named is T3, Alpha-1D adrenergic receptor (Homo sapiens, UniProt P25100).
T3 sequence (P25100 whole entry): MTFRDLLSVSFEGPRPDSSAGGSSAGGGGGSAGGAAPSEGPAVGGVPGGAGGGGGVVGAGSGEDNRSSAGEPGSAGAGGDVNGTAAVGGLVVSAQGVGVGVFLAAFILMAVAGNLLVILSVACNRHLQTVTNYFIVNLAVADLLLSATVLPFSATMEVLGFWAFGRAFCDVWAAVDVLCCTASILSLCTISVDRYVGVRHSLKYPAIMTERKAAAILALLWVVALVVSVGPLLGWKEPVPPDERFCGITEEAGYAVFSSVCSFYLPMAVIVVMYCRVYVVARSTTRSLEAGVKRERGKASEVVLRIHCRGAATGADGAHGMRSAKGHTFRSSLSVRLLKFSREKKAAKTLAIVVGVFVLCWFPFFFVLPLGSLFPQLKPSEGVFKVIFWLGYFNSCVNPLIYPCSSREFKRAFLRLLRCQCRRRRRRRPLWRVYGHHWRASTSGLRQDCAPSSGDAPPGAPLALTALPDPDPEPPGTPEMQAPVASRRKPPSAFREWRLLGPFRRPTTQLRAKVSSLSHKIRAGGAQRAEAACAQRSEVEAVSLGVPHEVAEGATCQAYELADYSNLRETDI
The experiment in a line: Displacement of [3H]prazosin from human recombinant alpha1D adrenoceptor expressed in CHO cells after 30 mins by liquid scintillation counting. Type of test: cell-based. An outline of the steps: as §1

For test [4], the target named is T4, 5-hydroxytryptamine receptor 1A (Homo sapiens, UniProt P08908).
T4 sequence (P08908 whole entry): T1 sequence (whole entry)
The experiment in a line: Displacement of [3H]8-OH-DPAT from human recombinant 5-HT1A receptor expressed in HeLa cells after 30 mins by liquid scintillation counting. Type of test: cell-based. An outline of the steps: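 HeLa cells stably carrying genomic clone G-21 were grown in DMEM with 10% FCS, then lysed in Tris/EDTA pH 7.4. Membranes (80–90 µg protein) were incubated in 50 mM Tris, 2.5 mM MgCl2, 10 µM pargyline, pH 7.4, with 1 nM [3H]8-OH-DPAT and competitor (1 pM–1 µM) for 30 min at 30 °C, in triplicate. Nonspecific binding with 10 µM 5-HT. pKi from 2–3 experiments.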

Test [5] deals with T1, 5-hydroxytryptamine receptor 1A (Homo sapiens). The experiment in a line: Agonist activity at human recombinant 5-HT1A receptor expressed in HeLa cells after 30 mins by [35S]GTPgammaS binding assay. The class given is functional, cell-based. An outline of the steps: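 HeLa membranes expressing human 5-HT1A (50–70 µg protein) in 20 mM HEPES, 3 mM MgSO4, 120 mM NaCl pH 7.4 with 30 µM GDP; test drug 0.01 nM–10 µM, 20 min at 30 °C, then 200 pM [35S]GTPγS for 30 min at 30 °C. Nonspecific with 10 µM GTPγS; filtration and scintillation counting. Emax as % of maximal 8-OH-DPAT stimulation; pD2 = −log EC50.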

`COc1ccccc1N1CCN(CC2COC3(CC[S+]([O-])CC3)O2)CC1` (stereo not given): the Emax in test [1] came to 139%. For the same molecule, the inhibition constant (Ki) is 479 nM in test [2], 42.7 nM in test [3] and 117 nM in test [4]. For the same molecule, the pD2 in test [5] amounted to 8.13.

For orientation: Emax means the size of the effect at its maximum, as opposed to the concentration needed. One may read the Ki as the dissociation constant of the complex between target and ligand, obtained from inhibition or displacement.
